Experimental data of several laboratories.
Protocols differ between the studies behind these lines.
FAAH: Fatty-acid amide hydrolase 1 (FAAH, Homo sapiens, UniProt O00519)
BDKRB1: B1 bradykinin receptor (BDKRB1, Homo sapiens, UniProt P46663)

Compound	target	assay	conditions	inhibition [%]
COCc1c(-c2cc3cc(C)cc(OC)c3s2)c2c(N)ncnn2c1CN1CCNC(=O)C1	Prostaglandin G/H synthase 1 (PTGS1, Homo sapiens, UniProt P23219)	enzyme activity, inhibitor	10 µM	-15
CN(C(=O)Oc1nsnc1N1CCOCC1)C1CCCCCCC1	FAAH	enzyme activity, inhibitor	10 µM, cell membranes	18
c1ccc(C(NCCNC(c2ccccc2)c2ccccc2)c2ccccc2)cc1	BDKRB1	cell-free assay	10 µM	-4
COc1ccc(N(C)C(=O)Oc2nsnc2N2CCCCC2)cc1	FAAH	enzyme activity, inhibitor	10 µM, cell membranes	17
COc1ccc(S(=O)(=O)N(CC(=O)NO)CC(C)C)cc1	Stromelysin-1 (MMP3, Homo sapiens, UniProt P08254)	enzyme activity, inhibitor	0.1 µM	80
O=C(Nc1cccnn1)N1CCN([C@@H]2CCOc3cc(C(F)(F)F)ccc32)CC1	Gastrin/cholecystokinin type B receptor (CCKBR, Homo sapiens, UniProt P32239)	cell-free assay	20 µM	-15
C#Cc1n[nH]c2c(-c3cn([C@@H](C)c4ccccn4)c(=O)[nH]c3=O)cc(F)cc12	Receptor-type tyrosine-protein kinase FLT3 (FLT3, Homo sapiens, UniProt P36888)	enzyme activity, inhibitor	0.1 µM	6.2
C[C@H](C(=O)N[C@H]1COc2ccccc2[C@@H]1S(C)(=O)=O)c1ccc(F)cc1	BDKRB1	cell-free assay	10 µM	7
